Data: ChEMBL document CHEMBL3822419, “Rational Design of Potent and Selective Inhibitors of an Epoxide Hydrolase Virulence Factor from Pseudomonas aeruginosa” (J Med Chem, 2016)
Values after ≈ are worked out from the molar mass of the structure shown.

Test system: GH3
Assay: Cytotoxicity against rat GH3 cells expressing TRE and luciferase gene assessed as cell viability
Assay type: cell-based
Conditions: not given
In short: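 GH3.TRE-Luc cells were seeded in 24-well plates for 24 h, then exposed for 24 h to test chemical in DMSO (0.5% v/v final), with or without T3. Viability per well was taken as total protein by BCA assay. Compounds were tested up to 10 µM.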

SMILES | Activity
CCC(=O)Nc1cc(Cl)c(Oc2ccc(O)c(-c3ccc(C(N)=O)cc3)c2)c(Cl)c1 | Non-toxic
CCC(=O)Nc1cc(Cl)c(Oc2ccc(O)c(-c3ccc(NC(N)=O)cc3)c2)c(Cl)c1 | Non-toxic

Test system: not listed separately
Assay: Inhibition of Pseudomonas aeruginosa recombinant His-tagged CFTR inhibitory factor expressed in expressed in Top10 Escherichia coli cells assessed as formation of 6-methoxy-2-naphthaldehyde preincubated for 5 mins followed by addition of CMNGC as substrate measured for 10 mins in presence of BSA by fluorescent-based assay
Conditions: not given

SMILES | IC50 [µM]
CCOC(=O)CC(=O)Nc1cc(Cl)c(Oc2ccc(O)cc2Br)c(Cl)c1 | 29.3
CCC(=O)Nc1cc(Cl)c(Oc2ccc(O)c(-c3ccc(C#N)cc3)c2)c(Cl)c1 | 11.9
CCC(=O)Nc1cc(Cl)c(Oc2ccc(O)c(-c3ccc(C(=O)NC)cc3)c2)c(Cl)c1 | 1.7
CCC(=O)Nc1cc(Cl)c(Oc2ccc(O)c(-c3ccc(S(N)(=O)=O)cc3)c2)c(Cl)c1 | 2
CC(C)c1cc(Oc2c(Br)cc(NC(=O)CCC(=O)O)cc2Br)ccc1O | 3.2
CCOC(=O)CC(=O)Nc1cc(Br)c(Oc2ccc(OC)c(C(C)C)c2)c(Br)c1 | > 25
CCC(=O)Nc1cc(Cl)c(Oc2ccc(O)c(-c3ccc(C(N)=O)cc3)c2)c(Cl)c1 | 0.35
CCOC(=O)CC(=O)Nc1cc(Cl)c(Oc2ccc(O)cc2)c(Cl)c1 | > 50
CCC(=O)Nc1cc(Br)c(Oc2ccc(O)c(C(C)C)c2)c(Br)c1 | 7.5
CCOC(=O)CC(=O)Nc1cc(Br)c(Oc2ccc(O)c(C(C)C)c2)c(Br)c1 | 6.7
CCC(=O)Nc1cc(Cl)c(Oc2ccc(O)c(-c3cccc(C(N)=O)c3)c2)c(Cl)c1 | 0.46
CCOC(=O)CC(=O)Nc1cc(Cl)c(Oc2ccc(O)c(Br)c2)c(Cl)c1 | 4.9
CCOC(=O)CCC(=O)Nc1cc(Br)c(Oc2ccc(O)c(C(C)C)c2)c(Br)c1 | 5.5
C#Cc1cc(Oc2c(Cl)cc(NC(=O)CC(=O)OCC)cc2Cl)ccc1O | 2.9
CCOC(=O)CC(=O)Nc1cc(Br)c(Oc2cccc(C(C)C)c2)c(Br)c1 | > 50
CC(C)c1cc(Oc2c(Br)cc(N)cc2Br)ccc1O | 9.7
CCC(=O)Nc1cc(Cl)c(Oc2ccc(O)c(-c3ccc(C(=O)O)cc3)c2)c(Cl)c1 | 10.5
CCC(=O)Nc1cc(Cl)c(Oc2ccc(O)c(-c3ccc(NC(C)=O)cc3)c2)c(Cl)c1 | 15.6
CCC(=O)Nc1cc(Cl)c(Oc2ccc(O)c(-c3ccccc3)c2)c(Cl)c1 | 1.4
CCC(=O)Nc1cc(Cl)c(Oc2ccc(O)c(-c3cccc(C#N)c3)c2)c(Cl)c1 | 0.58
CCOC(=O)CC(=O)Nc1ccc(Oc2ccc(O)c(C(C)C)c2)c(Cl)c1 | 11.6
CCOC(=O)CC(=O)Nc1cc(Cl)c(Oc2ccc(O)c(I)c2)c(Cl)c1 | 3.8
CCC(=O)Nc1cc(Cl)c(Oc2ccc(O)c(-c3ccc(C(C)=O)cc3)c2)c(Cl)c1 | 0.35
CCC(=O)Nc1cc(Cl)c(Oc2ccc(O)c(-c3ccc(NC(N)=O)cc3)c2)c(Cl)c1 | 0.29
CCOC(=O)CC(=O)Nc1cc(Cl)c(Oc2ccc(O)c(C(F)(F)F)c2)c(Cl)c1 | 3
CC(=O)Nc1cc(Br)c(Oc2ccc(O)c(C(C)C)c2)c(Br)c1 | 8.8
CCOC(=O)CC(=O)Nc1cc(Cl)c(Oc2ccc(O)c(C(C)C)c2)c(Cl)c1 | 3.8

Test system: not listed separately
Assay: Agonist activity at thyroid hormone receptor in rat GH3 cells expressing TRE measured after 24 hrs in presence of T3 by luciferase reporter gene assay
Assay type: cell-based
Conditions: GH3, 24 h
In short: (§1)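 GH3.TRE-Luc cells grown in regular growth medium, then seeded into 24-well plates for 24 h. Cells exposed 24 h with or without T3 plus test chemical in DMSO, kept at 0.5% (v/v) in exposure medium. Viability by total protein (BCA assay). Luciferase activity read on lysed cells.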

SMILES | EC50 [µM]
CCC(=O)Nc1cc(Cl)c(Oc2ccc(O)c(-c3ccc(C(N)=O)cc3)c2)c(Cl)c1 | > 10
CCC(=O)Nc1cc(Cl)c(Oc2ccc(O)c(-c3ccc(C(C)=O)cc3)c2)c(Cl)c1 | > 10
CCC(=O)Nc1cc(Cl)c(Oc2ccc(O)c(-c3ccc(NC(N)=O)cc3)c2)c(Cl)c1 | > 10

Test system: not listed separately
Assay: Antagonist activity at thyroid hormone receptor in rat GH3 cells expressing TRE at 10 uM measured after 24 hrs in presence of T3 by luciferase reporter gene assay
Assay type: cell-based
Conditions: GH3, 24 h
In short: as §1

SMILES | inhibition at 10 µM [%]
CCC(=O)Nc1cc(Cl)c(Oc2ccc(O)c(-c3ccc(C(N)=O)cc3)c2)c(Cl)c1 | 66
CCC(=O)Nc1cc(Cl)c(Oc2ccc(O)c(-c3ccc(C(C)=O)cc3)c2)c(Cl)c1 | 33
CCC(=O)Nc1cc(Cl)c(Oc2ccc(O)c(-c3ccc(NC(N)=O)cc3)c2)c(Cl)c1 | 28

Biological target: T1, Bifunctional epoxide hydrolase 2 (Homo sapiens, UniProt P34913)
T1 sequence (P34913 whole entry): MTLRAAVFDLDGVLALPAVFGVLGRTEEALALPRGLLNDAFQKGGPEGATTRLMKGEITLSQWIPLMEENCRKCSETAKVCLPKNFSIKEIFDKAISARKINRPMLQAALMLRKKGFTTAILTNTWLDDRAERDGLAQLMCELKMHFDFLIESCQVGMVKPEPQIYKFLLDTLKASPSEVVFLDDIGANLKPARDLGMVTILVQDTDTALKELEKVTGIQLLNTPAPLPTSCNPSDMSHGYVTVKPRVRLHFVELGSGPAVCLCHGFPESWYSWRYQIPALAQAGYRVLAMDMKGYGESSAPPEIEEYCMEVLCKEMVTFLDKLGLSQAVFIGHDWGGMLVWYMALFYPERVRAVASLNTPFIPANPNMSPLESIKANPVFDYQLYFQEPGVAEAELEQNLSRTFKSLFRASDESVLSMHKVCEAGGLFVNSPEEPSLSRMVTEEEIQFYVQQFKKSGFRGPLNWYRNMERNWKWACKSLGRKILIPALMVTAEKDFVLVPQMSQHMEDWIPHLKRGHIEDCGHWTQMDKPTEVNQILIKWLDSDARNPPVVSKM
Assay: Inhibition of recombinant human sEH expressed in insect High Five cells preincubated for 5 mins followed by addition of t-DPPO as substrate measured after 10 mins by liquid scintillation counter method
Assay type: cell-based, BTI-TN-5B1-4
Conditions: not given

SMILES | IC50 [µM]
CCC(=O)Nc1cc(Cl)c(Oc2ccc(O)c(-c3ccc(C(N)=O)cc3)c2)c(Cl)c1 | 8.6
CCC(=O)Nc1cc(Cl)c(Oc2ccc(O)c(-c3ccc(C(C)=O)cc3)c2)c(Cl)c1 | 7.7
CCC(=O)Nc1cc(Cl)c(Oc2ccc(O)c(-c3ccc(NC(N)=O)cc3)c2)c(Cl)c1 | 7.5

Biological target: T2, Epoxide hydrolase 1 (Homo sapiens, UniProt P07099)
T2 sequence (P07099 whole entry): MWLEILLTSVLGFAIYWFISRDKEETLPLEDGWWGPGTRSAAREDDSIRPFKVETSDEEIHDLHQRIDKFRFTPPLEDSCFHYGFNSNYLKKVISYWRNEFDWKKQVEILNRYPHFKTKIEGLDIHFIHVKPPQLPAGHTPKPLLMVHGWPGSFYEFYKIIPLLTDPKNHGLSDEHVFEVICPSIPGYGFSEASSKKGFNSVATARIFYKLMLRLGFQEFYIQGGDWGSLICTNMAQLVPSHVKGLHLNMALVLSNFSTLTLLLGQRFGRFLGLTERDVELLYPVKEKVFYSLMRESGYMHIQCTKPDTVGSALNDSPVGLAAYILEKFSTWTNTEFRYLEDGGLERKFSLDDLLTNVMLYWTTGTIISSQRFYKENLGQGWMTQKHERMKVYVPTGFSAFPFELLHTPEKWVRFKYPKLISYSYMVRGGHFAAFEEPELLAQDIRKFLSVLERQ
Assay: Inhibition of recombinant human mEH expressed in baculovirus expression system assessed as formation of 6-methoxy-2-naphthaldehyde preincubated for 5 mins followed by addition of CMNGC as substrate by fluorescent-based assay
Conditions: not given

SMILES | IC50 [µM]
CCC(=O)Nc1cc(Cl)c(Oc2ccc(O)c(-c3ccc(C(N)=O)cc3)c2)c(Cl)c1 | 17.2
CCCCCCCCCSC(C)C(N)=O (configuration not stated) | 6
CCC(=O)Nc1cc(Cl)c(Oc2ccc(O)c(-c3ccc(C(C)=O)cc3)c2)c(Cl)c1 | 97.8
CCC(=O)Nc1cc(Cl)c(Oc2ccc(O)c(-c3ccc(NC(N)=O)cc3)c2)c(Cl)c1 | 26.3

Test system: Liver microsome
Assay: Half life in human liver microsomes measured after 60 mins in presence of NADPH by LC-MS/MS analysis
Assay type: ADME
Conditions: 1 h

SMILES | t1/2 [min]
CCC(=O)Nc1cc(Cl)c(Oc2ccc(O)c(-c3ccc(C(N)=O)cc3)c2)c(Cl)c1 | 15
CCC(=O)Nc1cc(Cl)c(Oc2ccc(O)c(-c3ccc(C(C)=O)cc3)c2)c(Cl)c1 | 5.7
CCC(=O)Nc1cc(Cl)c(Oc2ccc(O)c(-c3ccc(NC(N)=O)cc3)c2)c(Cl)c1 | 29

Test system: not listed separately
Assay: Stability in rat GH3 cells expressing TRE and luciferase gene assessed as percentage remaining at 10 uM measured after 24 hrs
Assay type: ADME, cell-based
Conditions: read-out: Stability
In short: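 Compound at 10 µM initial concentration incubated 24 h with GH3.TRE-Luc cells. Read-out is percentage of compound remaining, given as mean±SD.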

SMILES | remaining at 24 h, 10 µM [%]
CCC(=O)Nc1cc(Cl)c(Oc2ccc(O)c(-c3ccc(C(N)=O)cc3)c2)c(Cl)c1 | 106
CCC(=O)Nc1cc(Cl)c(Oc2ccc(O)c(-c3ccc(C(C)=O)cc3)c2)c(Cl)c1 | 74
CCC(=O)Nc1cc(Cl)c(Oc2ccc(O)c(-c3ccc(NC(N)=O)cc3)c2)c(Cl)c1 | 103

Test system: not listed separately
Assay: Equilibrium solubility of the compound in sodium phosphate buffer at pH 7.4 measured after 24 hrs by LC-MS/MS analysis
Assay type: physicochemical
Conditions: not given

SMILES | solubility thermodynamic at 24 h [µM]
CCC(=O)Nc1cc(Cl)c(Oc2ccc(O)c(-c3ccc(C(N)=O)cc3)c2)c(Cl)c1 | 0.17 (≈ 0.0757 µg/mL)
CCC(=O)Nc1cc(Cl)c(Oc2ccc(O)c(-c3ccc(C(C)=O)cc3)c2)c(Cl)c1 | < 0.04
CCC(=O)Nc1cc(Cl)c(Oc2ccc(O)c(-c3ccc(NC(N)=O)cc3)c2)c(Cl)c1 | 21 (≈ 9.67 µg/mL)

Test system: not listed separately
Assay: Protein binding in Balb/c mouse plasma at 1 uM by rapid equilibrium dialysis method
Assay type: ADME, cell-free
Conditions: not given
In short: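 Mouse plasma protein binding measured at 1 µM compound by rapid equilibrium dialysis.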

SMILES | PPB [%]
CCC(=O)Nc1cc(Cl)c(Oc2ccc(O)c(-c3ccc(C(N)=O)cc3)c2)c(Cl)c1 | > 99
CCC(=O)Nc1cc(Cl)c(Oc2ccc(O)c(-c3ccc(C(C)=O)cc3)c2)c(Cl)c1 | > 99
CCC(=O)Nc1cc(Cl)c(Oc2ccc(O)c(-c3ccc(NC(N)=O)cc3)c2)c(Cl)c1 | > 99

Test system: not listed separately
Assay: Stability in human liver microsomes assessed as compound remaining measured after 60 mins in presence of NADPH by LC-MS/MS analysis
Assay type: ADME
Conditions: read-out: Stability

SMILES | remaining at 1 h [%]
CCC(=O)Nc1cc(Cl)c(Oc2ccc(O)c(-c3ccccc3)c2)c(Cl)c1 | 63

Test system: not listed separately
Assay: Cytotoxicity against human CFBE cells at 10 uM by Cytotox 96 non-radioactive cytotoxicity assay
Assay type: cell-based
Conditions: not given

SMILES | Activity
CCC(=O)Nc1cc(Cl)c(Oc2ccc(O)c(-c3ccc(C(N)=O)cc3)c2)c(Cl)c1 | Non-toxic
CCC(=O)Nc1cc(Cl)c(Oc2ccc(O)c(-c3ccc(NC(N)=O)cc3)c2)c(Cl)c1 | Non-toxic
